Results reported in ChEMBL document CHEMBL4043092, “Neuroprotective and Antineuroinflammatory Effects of Hydroxyl-Functionalized Stilbenes and 2-Arylbenzo[b]furans” (J Med Chem, 2017).
The source made the active and inactive calls. The calls are words filed in the database; no cut-off is given here.

Legend:
[1] = Anti-inflammatory activity in Sprague-Dawley rat primary mixed glial cells assessed as inhibition of LPS-induced NO production at 50 uM pretreated for 2 hrs followed by LPS addition measured after 48 hrs by Griess assay (reference value: 100%); assay type: functional, Primary glial cell; set-up: scale not given: the % may be the effect or the level left
Cortical neurone [2] = experiment: Neuroprotective activity against glutamate-induced cell death in Sprague-Dawley rat 10 days old neonatal primary cortical neurons assessed as cell death at maximum non toxic concentration pretreated for 2 hrs followed by 30 uM glutamate addition measured after 24 hrs by MTT assay (reference value: 41.22 +/- 3.40%); assay type: functional
Cortical neurone [3] = experiment: Neuroprotective activity against fibril amyloid beta (25 to 35)-induced cell death in Sprague-Dawley rat 5 day old neonatal primary cortical neurons assessed as cell death at maximum non toxic concentration pretreated for 2 hrs followed by 10 uM fibril amyloid beta (25 to 35) addition measured after 48 hrs by MTT assay (reference value: 39.20 +/- 0.88%); assay type: functional
Summary of the method: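 Rat cortical neurons from pups, papain-dissociated, cytosine arabinoside (5 μM, 1 day) to remove non-neuronal cells, used at DIV5. Vehicle 0.1% DMSO or compound pretreatment before fAβ25–35 (aged 1 week at 37 °C). Viability by MTT reduction: 0.5 mg/mL for 1 h, formazan dissolved in DMSO, OD600. Mean ± SD of three independent experiments.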

Cortical neurone [4] = experiment: (§1) Neuroprotective activity against glutamate-induced cell death in Sprague-Dawley rat 10 days old neonatal primary cortical neuron assessed as inhibition of glutamate-induced decrease in MAP2 level at 50 uM pretreated for 2 hrs followed by 30 uM glutamate addition measured after 24 hrs by fluorescein isothiocyanate dye-based immunocytochemistry analysis; assay type: functional
Summary of the method: (§2)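 Cortical neurons at DIV5 (fibrillar Aβ25–35 10 μM, 48 h) or DIV10 (glutamate 30 μM, 24 h), after 2 h with 50 μM compound. Fixed in 4% paraformaldehyde, permeabilized with Triton X-100, blocked with donkey serum. Stained with anti-MAP2 and anti-tau (1:100, overnight at 4 °C), then FITC and RRX secondaries. Integrated density relative to vehicle. Mean ± SEM, n=3.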

Cortical neurone [5] = experiment: (§3) Neuroprotective activity against glutamate-induced cell death in Sprague-Dawley rat 10 days old neonatal primary cortical neuron assessed as increase in cell viability at 50 uM pretreated for 2 hrs followed by 30 uM glutamate addition measured after 24 hrs by calcein AM dye-based confocal laser scanning microscopic analysis; assay type: functional
Summary of the method: (§4)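 Rat pup cortical neurons in Neurobasal/B27, given 5 μM cytosine arabinoside for 1 day. Used at DIV5 for Aβ25–35 fibrils (aged 1 week at 37 °C; 10 μM, 48 h) or DIV10 for glutamate (30 μM, 24 h), after 2 h with 50 μM compound or 0.1% DMSO. Cells loaded with 1 μM calcein AM and ethidium homodimer-1 for 30 min at room temperature, imaged by confocal microscopy. Live-cell count and integrated density expressed relative to vehicle. Mean ± SEM, n=3.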

Cortical neurone [6] = experiment: as §3, with “fibril amyloid beta (25 to 35)-induced” for “glutamate-induced”, “5” for “10”, “10” for “30”, “fibril amyloid beta (25 to 35)” for “glutamate”, “48” for “24”; assay type: functional; summary of the method: as §4
Cortical neurone [7] = experiment: as §1, with “tau” for “MAP2”; assay type: functional; summary of the method: as §2
[8] = Anti-inflammatory activity in Sprague-Dawley rat primary mixed glial cells assessed as inhibition of LPS-induced NO production pretreated for 2 hrs followed by LPS addition measured after 48 hrs by Griess assay; assay type: functional, cell-based; details: Glial cell
Summary of the method: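 Mixed cortical glia kept 3 days in DMEM/F12 with 10% FBS, medium changed, 4 more days, then 9 days in Neurobasal/B27 (16 days total). Cultures activated 2 days after medium refresh with 100 ng/mL LPS for 48 h, with compound at maximum nontoxic concentration. Medium nitrite read by Griess reagent at 540 nm against NaNO2 standard. Mean ± SD, three independent experiments.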

[9] = Antioxidant activity assessed as ABTS radical cation scavenging activity by measuring trolox equivalents by spectrophotometric analysis; assay type: functional
Cortical neurone [10] = experiment: as §1, with “fibril amyloid beta (25 to 35)-induced” for “glutamate-induced”, “5” for “10”, “tau protein” for “MAP2”, “10” for “30”, “fibril amyloid beta (25 to 35)” for “glutamate”, “48” for “24”; assay type: functional; summary of the method: as §2
Cortical neurone [11] = experiment: Neuroprotective activity against glutamate-induced cell death in Sprague-Dawley rat 10 days old neonatal primary cortical neurons assessed as increase in cell viability pretreated for 2 hrs followed by 30 uM glutamate addition measured after 24 hrs by MTT assay; assay type: functional, cell-based
Summary of the method: (§5)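 Cortical neurons pretreated 2 h with vehicle (0.1% DMSO) or compound at maximum nontoxic concentration. Then exposed at DIV5 to fibrillar Aβ25–35 (10 μM, 48 h) or at DIV10 to glutamate (30 μM, 24 h). MTT 0.5 mg/mL for 1 h, formazan dissolved in DMSO, OD read at 600 nm. Mean ± SD of three independent experiments.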

Mus musculus [12] = experiment: Antialzheimer activity in APPswe/PSEN1dE9 double transgenic C57BL/6J mouse model of Alzheimer's disease assessed as increase in nesting score at 30 mg/kg/day administered via oral gavage over 60 days by nesting test; assay type: functional, organism-based
Summary of the method: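 Female APP/PS1 C57BL/6J mice, 5 months old, given compound by oral gavage at 30 mg/kg/day for 60 days. Wild-type siblings received vehicle. Two nestlets (about 5 g) placed in the cage 1 h before the dark cycle. Nest score and unshredded nestlet weight recorded. Mean ± SD per group.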

Mus musculus [13] = experiment: Antialzheimer activity in APPswe/PSEN1dE9 double transgenic C57BL/6J mouse model of Alzheimer's disease assessed as decrease in number of unshredded nestlets at 30 mg/kg/day administered via oral gavage over 60 days by nesting test
Cytochrome P450 3A4 = Cytochrome P450 3A4 (Homo sapiens, UniProt P08684); experiment: Inhibition of CYP3A4 in human liver microsomes; assay type: ADME
Chain of Cytochrome P450 3A4 (P08684 whole entry): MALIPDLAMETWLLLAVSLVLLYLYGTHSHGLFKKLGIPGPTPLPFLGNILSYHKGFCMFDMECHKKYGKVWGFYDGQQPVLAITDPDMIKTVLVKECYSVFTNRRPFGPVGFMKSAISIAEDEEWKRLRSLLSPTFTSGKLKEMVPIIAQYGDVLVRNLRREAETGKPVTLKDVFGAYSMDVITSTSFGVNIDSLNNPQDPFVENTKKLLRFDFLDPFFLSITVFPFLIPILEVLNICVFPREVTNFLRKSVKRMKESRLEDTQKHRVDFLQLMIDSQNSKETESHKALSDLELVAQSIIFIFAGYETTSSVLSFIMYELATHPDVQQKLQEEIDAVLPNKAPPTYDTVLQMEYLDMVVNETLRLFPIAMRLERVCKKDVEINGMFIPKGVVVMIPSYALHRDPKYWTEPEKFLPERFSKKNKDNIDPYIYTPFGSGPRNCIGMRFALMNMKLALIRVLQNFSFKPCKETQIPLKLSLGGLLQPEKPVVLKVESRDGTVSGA

Cortical neurone [14] = experiment: Neuroprotective activity against fibril amyloid beta (25 to 35)-induced cell death in Sprague-Dawley rat 5 days old neonatal primary cortical neurons assessed as increase in cell viability pretreated for 2 hrs followed by 10 uM fibril amyloid beta (25 to 35) addition measured after 48 hrs by MTT assay; assay type: functional, cell-based; summary of the method: as §5

| Structure (SMILES) | Activity [1] | Activity (Cortical neurone [2]) | Activity (Cortical neurone [3]) | further results |
| --- | --- | --- | --- | --- |
| COc1cc(/C=C/c2ccc3c(c2)OCO3)cc(OC)c1OC | 83.73% | 36.43% | 45.46% |  |
| CCOC(=O)/C=C/c1ccc(/C=C/c2cc(O)c(O)c(O)c2)cc1 | 72.93% | 28.05% | 19.23% | inhibition (Cortical neurone [4]): Active; Activity (Cortical neurone [5]): Active; Activity (Cortical neurone [6]): Active; inhibition (Cortical neurone [7]): Active; EC50 [8]: 99.2 µM; Activity [9]: 0.14 mMequiv; inhibition (Cortical neurone [10]): inactive; EC50 (Cortical neurone [11]): > 50 µM; Activity (Mus musculus [12]): inactive; Activity (Mus musculus [13]): inactive; IC50 (Cytochrome P450 3A4): 36.2 µM; EC50 (Cortical neurone [14]): 40.9 µM |
| COc1ccc(Br)c2cc(-c3ccc4c(c3)OCO4)oc12 | 202.71% | 46.84% | 43.98% |  |
| CCOC(=O)/C=C/c1cc(OC)c(OC)cc1/C=C/c1ccccc1O | 73.27% | 43.3% | 36.56% |  |
| COc1ccc(/C=C/c2cc(Br)cc(OC)c2O)cc1OC | 88.34% | 42.09% | 41.5% |  |
| COC(=O)/C=C/c1ccc(O)c2c1C=Cc1cc(O)c(O)cc1O2 | 99.63% | 20.38% | 40.12% | Activity [9]: 1.48 mMequiv; EC50 (Cortical neurone [11]): > 50 µM |
| CCOC(=O)/C=C/c1cc(O)c(O)cc1-c1cc2ccccc2o1 | 49.61% | 21% | 25.45% | inhibition (Cortical neurone [4]): Active; Activity (Cortical neurone [5]): Active; Activity (Cortical neurone [6]): Active; inhibition (Cortical neurone [7]): Active; EC50 [8]: > 100 µM; Activity [9]: 0.01 mMequiv; inhibition (Cortical neurone [10]): inactive; EC50 (Cortical neurone [11]): 46.1 µM; Activity (Mus musculus [12]): Active; Activity (Mus musculus [13]): Active; IC50 (Cytochrome P450 3A4): 11.2 µM; EC50 (Cortical neurone [14]): > 50 µM |
| CCOC(=O)/C=C/c1cc2c(cc1/C=C/c1cc(OC)c(OC)c(OC)c1)OCO2 | 127.76% | 43.95% | 41.76% |  |
| CCOC(=O)/C=C/c1cc2c(cc1/C=C/c1ccc(OC)cc1)OCO2 | 74.88% | 37.28% | 41.62% |  |
| CCOC(=O)/C=C/c1cccc(/C=C/c2cc(O)c(O)c(O)c2)c1 | 26.02% | 42.05% | 41.19% | EC50 [8]: 48.9 µM; EC50 (Cortical neurone [11]): > 50 µM; EC50 (Cortical neurone [14]): > 50 µM |
| CCOC(=O)/C=C/c1ccc(OC)c(O)c1/C=C/c1ccc(OC)c(OC)c1 | 106.26% | 44.3% | 38.07% |  |
| CCOC(=O)/C=C/c1ccc(OC)c(O)c1/C=C/c1cc(OC)c(OC)c(OC)c1 | 114.19% | 43.06% | 42.53% |  |
| CCOC(=O)/C=C/c1cccc(/C=C/c2cc(OC)c(OC)c(OC)c2)c1 | 75.6% | 43.29% | 35.98% |  |
| O=C(O)/C=C/c1ccc(O)c2c1C=Cc1cc(O)c(O)cc1O2 [TOURNEFOLIC ACID B] | 98.77% | 42.43% | 24.66% | Activity [9]: 1.27 mMequiv; EC50 (Cortical neurone [14]): 35.7 µM |
| CCOC(=O)/C=C/c1cc(OC)c(OC)cc1/C=C/c1cccc(OC)c1O | 89.35% | 42.73% | 41.24% |  |
| CCOC(=O)/C=C/c1c(/C=C/c2ccc(OC)cc2)cc(OC)c(OC)c1OC | 59.11% | 41.07% | 36.93% |  |
| COc1cc(Br)c(/C=C/c2cccc(OC)c2O)cc1OC | 102.71% | 42.89% | 39.67% |  |

| Structure (SMILES) | Activity [1] | Activity (Cortical neurone [2]) | Activity (Cortical neurone [3]) | further results |
| --- | --- | --- | --- | --- |
| Oc1cc(-c2cc3cc(Br)cc(O)c3o2)cc(O)c1O | 106.67% | 43.67% | 45.8% |  |
| COc1cc(Br)c(/C=C/c2cc(Br)cc(OC)c2O)cc1OC | 94.57% | 41.17% | 38.78% |  |
| CCOC(=O)/C=C/c1cc(/C=C/c2ccc3c(c2)OCO3)c(O)c(OC)c1 | 139.87% | 41.26% | 39.08% |  |
| COc1cc(/C=C/c2ccccc2O)c(Br)c(OC)c1OC | 105.48% | 47.1% | 37.67% |  |
| COc1ccc(/C=C/c2ccc3c(c2)OCO3)cc1O | 81.35% | 30.94% | 43.51% |  |
| CCOC(=O)/C=C/c1ccc(OC)c(O)c1/C=C/c1ccc2c(c1)OCO2 | 70.98% | 49.21% | 38.17% | EC50 [8]: 67 µM; EC50 (Cortical neurone [11]): > 50 µM; EC50 (Cortical neurone [14]): > 50 µM |
| COc1cccc(/C=C/c2ccc3c(c2)OCO3)c1O | 101% | 38.42% | 46.98% |  |
| Oc1cc(-c2cc3ccccc3o2)c(Br)c(O)c1O | 24.92% | 41.89% | 42.34% | EC50 [8]: 39.2 µM; Activity [9]: 0.97 mMequiv; EC50 (Cortical neurone [11]): > 20 µM; EC50 (Cortical neurone [14]): > 20 µM |
| CCOC(=O)/C=C/c1cc(OC)c(OC)cc1/C=C/c1cc(OC)c(OC)c(OC)c1 | 123.48% | 39.47% | 41.59% |  |
| COc1cc(Br)cc(/C=C/c2ccc3c(c2)OCO3)c1O | 48.79% | 45.69% | 45.74% | EC50 [8]: 84.8 µM; EC50 (Cortical neurone [11]): > 20 µM; EC50 (Cortical neurone [14]): > 10 µM |
| CCOC(=O)/C=C/c1ccc(/C=C/c2cc(OC)c(OC)c(OC)c2)cc1 | 91.44% | 44.56% | 44.43% |  |
| COc1ccc(/C=C/c2cc(C=O)cc(OC)c2O)cc1OC | 27.99% | 37.02% | 48.16% | EC50 [8]: 43 µM; EC50 (Cortical neurone [11]): > 50 µM; EC50 (Cortical neurone [14]): > 50 µM |
| COc1cccc(/C=C/c2ccc3c(c2)OCO3)c1OC | 95.92% | 44.02% | 38.18% |  |
| Oc1ccc(-c2cc3cc(Br)cc(O)c3o2)cc1 | 101.84% | 33.02% | 30.1% |  |
| CCOC(=O)/C=C/c1cc2c(cc1/C=C/c1cccc(OC)c1O)OCO2 | 75.33% | 41.64% | 41.57% |  |
| CCOC(=O)/C=C/c1cc(O)c(O)cc1-c1cc2cccc(O)c2o1 | 38.13% | 43.5% | 31.58% | EC50 [8]: 82.5 µM; Activity [9]: 0.2 mMequiv; EC50 (Cortical neurone [11]): > 50 µM; EC50 (Cortical neurone [14]): > 50 µM |
